Article PMC6379856 (ACS Chemical Biology, 2019)

What was measured:
endogenous PLA2G16 = molecular target: T1, endogenous PLA2G16 (Mus musculus, UniProt Q8R3U1); assay: Competitive ABPP with MB064 in cytosol proteome of mouse WAT and BAT; assay type: biochemical; details: 10 μM
T1 sequence (Q8R3U1 1-162): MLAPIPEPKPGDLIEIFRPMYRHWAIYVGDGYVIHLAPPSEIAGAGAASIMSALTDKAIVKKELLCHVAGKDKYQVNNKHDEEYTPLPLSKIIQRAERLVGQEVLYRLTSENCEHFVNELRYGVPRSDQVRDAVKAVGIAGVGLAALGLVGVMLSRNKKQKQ
Summary of the method: (§1)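 Cytosol proteomes from freshly isolated mouse white and brown adipose tissue were preincubated with test compound (10 µM) or DMSO. They were then labelled with probe MB064, resolved by SDS-PAGE and fluorescence-scanned. The gels were Western blotted with an anti-PLA2G16 antibody to locate native PLA2G16.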

PLA2G16 [1] = molecular target: T2, PLA2G16 (Homo sapiens, UniProt P53816); assay: Competitive ABPP with probe MB064, cytosol proteome of transfected HEK293T cells; assay type: biochemical
T2 sequence (P53816 1-162): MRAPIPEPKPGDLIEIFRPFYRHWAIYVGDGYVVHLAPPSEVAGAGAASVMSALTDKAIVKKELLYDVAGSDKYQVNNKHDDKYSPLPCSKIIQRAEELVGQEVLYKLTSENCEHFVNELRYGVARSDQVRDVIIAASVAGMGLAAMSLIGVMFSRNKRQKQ

[2] = system: endogenously expressed serine hydrolases in mouse brain; assay: Competitive gel-based ABPP in mouse brain proteomes with FP-TAMRA and MB064; assay type: biochemical
Summary of the method: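 Mouse brain membrane and cytosol proteomes were treated with DMSO or test compound at 10 µM. Each was then labelled with MB064 or FP-TAMRA and resolved by SDS-PAGE with fluorescent scanning. Coomassie staining served as the protein loading control.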

[3] = system: other proteins in brown and white adipose tissue; assay type: biochemical, mouse; details: 10 μM, probe MB064
Summary of the method: as §1

RARRES3 = molecular target: T3, RARRES3 (Homo sapiens, UniProt Q9UL19); assay: Competitive ABPP with probe MB064, cytosol proteome of transfected HEK293T cells; assay type: biochemical
T3 sequence (Q9UL19 1-164): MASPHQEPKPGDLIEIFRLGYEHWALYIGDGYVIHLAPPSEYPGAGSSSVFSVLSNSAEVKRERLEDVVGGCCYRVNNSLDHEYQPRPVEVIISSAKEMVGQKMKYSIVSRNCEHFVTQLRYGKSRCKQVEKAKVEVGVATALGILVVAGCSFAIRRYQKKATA

PLA2G16 [4] = molecular target: T2, PLA2G16; assay: PC-A2 fluorescent substrate assay; assay type: biochemical
Summary of the method: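 HEK293T cells overexpressing human PLA2G16 supplied the cytosol proteome used as enzyme source. Test compound was tested over a concentration range in the fluorescent PC-A2 phospholipid substrate assay. Dose–response curves were generated (n = 3).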

iNAT = molecular target: T4, iNAT (Homo sapiens, UniProt Q96KN8); assay: Competitive ABPP with probe MB064, cytosol proteome of transfected HEK293T cells; assay type: biochemical
T4 sequence (Q96KN8 1-279): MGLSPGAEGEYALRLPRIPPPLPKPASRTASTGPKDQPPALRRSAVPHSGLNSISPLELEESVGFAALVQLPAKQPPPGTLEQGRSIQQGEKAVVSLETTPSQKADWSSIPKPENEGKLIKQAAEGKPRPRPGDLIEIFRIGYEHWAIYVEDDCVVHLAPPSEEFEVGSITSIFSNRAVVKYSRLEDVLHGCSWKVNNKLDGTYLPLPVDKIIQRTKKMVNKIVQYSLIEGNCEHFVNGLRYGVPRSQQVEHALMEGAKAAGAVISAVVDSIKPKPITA

HepG2 cells = assay: Oleic acid-induced lipid droplet formation; assay type: cell-based, human; details: 10 μM, 24 h, oleic acid 100 μM
Summary of the method: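 HepG2 cells were given oleic acid (100 µM, 24 h) to induce steatosis and treated in situ with test compound (10 µM, 24 h). Lipid droplets were stained with Adipored. Significance was assessed by Student's t-test.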

[5] = system: U2OS cells transfected with human PLA2G16; assay type: cell-based; details: 10 μM, 4 or 8 h, serum-free, in situ
Summary of the method: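 U2OS cells transfected with human PLA2G16 were exposed in situ, under serum-free conditions, to DMSO vehicle or test compound at 10 µM for 4 or 8 h. Arachidonic acid levels were then measured. Significance was assessed by Student's t-test.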

Structure (SMILES)	labeling of native PLA2G16 by MB064 (endogenous PLA2G16)	PLA2G16 labeling by MB064 (library screen) (PLA2G16 [1]; inhibitor at 10 μM, competitive ABPP)	labeling of proteins in mouse brain targeted by FP-TAMRA or MB064 ([2]; 10 μM, mouse brain membrane and cytosol proteome)	labeling of other proteins in brown and white adipose tissue [3]	IC50 (RARRES3)	Ki (PLA2G16 [4])	increase in potency compared to compound 1 in the ABPP-assay (PLA2G16 [1]; PLA2G16)	selectivity over brain serine hydrolases ([2]; gel-based ABPP assay (Figure S7))	IC50 (iNAT)	lipid droplet formation induced by oleic acid (HepG2 cells)	PLA2G16-induced increase in arachidonic acid [5]
O=C(CCc1ccc(Cl)cc1)C(=O)NCCc1ccccc1 [Compound 1, 4-(4-chlorophenyl)-2-oxo-N-phenethylbutan-amide]	completely abolished	almost completely abolished	did not reduce the labeling of any proteins	not affected	631 nM						
O=C(CCCc1ccccc1)C(=O)NCCc1ccc(Oc2ccc(C(F)(F)F)cn2)cc1 [LEI110, 2-oxo-5-phenyl-N-(4-((5-(trifluoromethyl)pyridin-2-yl)oxy)-phenethyl)pentanamide]	completely abolished			not affected	158 nM	20 nM	10 fold	selective	25.1 nM	reduction in lipid droplet formation	almost completely abolished
